hiPSC survival: enhancers of single-cell hiPSC survival, primary screen, ATPlite luminescence; 100% = ROCK inhibitor wells, 0% = DMSO; survival enhancement, % at 20 µM; 360,000 compounds, 0.044% hits; AID 602274, 2012; in the data active = survival enhancement above about 18%;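 note: cells exposed to compounds for 16 hours before the ATP read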
Apaf1 inhib: inhibitors of human Apaf-1 apoptosome, primary screen, biochemical, DEVD-Rh110 fluorescence, uHTS. 330,000 compounds, 0.71% hits. reconstituted apoptosome caspase-3 activity. AID 489030, 2010. Apoptotic protease-activating factor 1 (Homo sapiens), O14727. inhibition, % at 20 µM; active = inhibition of at least 40% at 20 µM;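 note: plate controls were DMSO wells for no effect and DEVD-CHO caspase inhibitor wells for full effect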
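Assay system: Apoptosome proteins | Medium: pH 7.5 Hepes buffer with CHAPS, BSA, DTT | Also added: Cytochrome c and DEVD-Rh110 substrate | Times: 30 min plus 50 min, RT | Detection: Rhodamine 110 fluorescence at Ex 480/Em 540 nm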
Exocytosis inh: LAMP-1 surface exposure blockers, TALL-104 cells – cell-based, flow cytometry, MLPCN library, primary screen; TALL-104 LAMP-1 surface exposure; cells stimulated with thapsigargin and PMA; inhibition, % at 10 µM; 360,000 compounds, 0.66% hits; AID 651702, 2012;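 active = inhibition above about 55%, limit read from the data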
MPTP inh: mitochondrial permeability transition pore inhibitors, primary screen, biochemical, isolated mouse mitochondria, absorbance. Ca2+ swelling absorbance, 30 min. inhibition, % at 10 µM. 360,000 compounds, 1.4% hits. AID 602449, 2012;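 active = inhibition of 50% or more, scaled per plate between neutral and stimulator controls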;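 note: 0% = DMSO wells given calcium and 100% = 1 mM EGTA wells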
MIN6 prolif: inducers of MIN6 beta-cell proliferation, primary screen, ATP luminescence, uHTS; MIN6 cells proliferation, ATPlite luminescence, 48 h; cells starved in 0.2% serum; 100% = growth in 10% serum; proliferation, % at 10 µM; 330,000 compounds, 0.29% hits;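 active = compounds whose signal lies at least 3.5 SD above the mean of all wells on their plate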;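 note: 0% = DMSO-treated cells in low-serum medium and 100% = 10% serum control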
UBC13 inh: UBC13 polyubiquitin chain formation inhibitors, primary screen, biochemical, TR-FRET, uHTS | Ubiquitin-conjugating enzyme E2 N (Homo sapiens), P61088 | inhibition, % at 20 µM | 330,000 compounds, 0.47% hits; in the data active = inhibition above about 45%, passing the limit was not always enough
Target sequence (P61088 whole entry, looked up): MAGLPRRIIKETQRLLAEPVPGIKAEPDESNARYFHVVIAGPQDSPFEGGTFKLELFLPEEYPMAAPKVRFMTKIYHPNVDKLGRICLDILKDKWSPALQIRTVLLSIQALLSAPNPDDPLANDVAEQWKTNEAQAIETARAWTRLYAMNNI
Rh123 counter: fluorescence retest of MPTP screen hits in isolated mitochondria, single concentration; shares compounds with MPTP inh; membrane potential, Rhodamine 123 fluorescence; inhibition, % at 10 µM; 5,000 compounds, 78% hits; AID 624504, 2012; in the data active = inhibition above about 22%;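 note: 0% = DMSO vehicle and 100% = positive control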
MPTP abs DR: mitochondrial permeability transition pore inhibitors, dose response, biochemical, absorbance, uHTS hits; shares compounds with MPTP inh; isolated mitochondria swelling; IC50, µM; 780 compounds, 58% hits; in the data active = IC50 below about 20 µM
MPTP counter DR: fluorescent counter-screen in isolated mitochondria, dose response, counter-screen for MPTP inhibitor project, biochemical, fluorescence, uHTS hits; isolated mitochondria counterscreen, fluorescence read-out; AID 651564, 2012; IC50, µM; shares compounds with MPTP inh; 780 compounds, 49% hits; in the data active = IC50 below about 80 µM
* marks the source's active call; other numbers are inactive results; i = inactive; nt = no result shown. The list is not random: actives were taken first. Their share in the collection is about 3%.

SMILES | hiPSC survival | Apaf1 inhib | Exocytosis inh | MPTP inh | MIN6 prolif | UBC13 inh | Rh123 counter | others
CNC(=O)Nc1cc(C(F)(F)F)cc(C(F)(F)F)c1 | 0 | -17 | -4 | 64* | -5 | 6 | 94*
O=C(c1ccc(-c2ccccc2)c(F)c1)C1CCCN(C(=O)c2cncs2)C1 (stereo not drawn) | 0 | 12 | 8 | 52* | -1 | 3 | 52*
O=C(CSc1nc(-c2ccc(Cl)cc2)cs1)Nc1cccc([N+](=O)[O-])c1 | -1 | -14 | 65* | 84* | -3 | 3 | 80*
Cc1cccc(N=C2NC(=O)/C(=C/C=C/c3ccco3)S2)c1 | 3 | nt | -11 | 8 | nt | nt | nt
COCCn1c(SCc2csc(-c3ccccc3)n2)nc2ccccc21 | 0 | 20 | -2 | 70* | -3 | -4 | 41*
CN1C(=O)/C(=C/c2cc(N=Nc3ccccc3)ccc2O)SC1=S | 0 | 23 | 8 | 95* | -4 | -51 | 61*
CCOC(=O)C1CCN(S(=O)(=O)c2ccc3c(c2)CC(C)N3C(=O)C2CCC2)CC1 (stereo not drawn) | 1 | 11 | 13 | 0 | -2 | 10 | nt
Cc1nc(NC(=O)CSc2nccn2C)sc1C(=O)N(C)C | 0 | 7 | -3 | -1 | -3 | -5 | nt
CC(=O)c1ccc(S(=O)(=O)N2CCN(C(=O)c3cccc(S(=O)(=O)N4CC(C)OC(C)C4)c3)CC2)cc1 (stereo not drawn) | 0 | nt | -6 | 0 | nt | nt | nt
CCOC(=O)c1ccc2nc(Nc3nc4ccc(F)cc4s3)sc2c1 | 0 | 15 | 1 | 101* | -6 | 26 | 7 | MPTP abs DR=5*;MPTP counter DR=<2.5*
COc1ccc(CNCCc2ccc(Cl)cc2)cc1OCc1ccccc1 | 0 | 6 | 31 | 86* | -6 | 9 | 84*
OC(CNCc1cccc(Cl)c1)c1ccccc1 (stereo not drawn) | 6 | -15 | -2 | -2 | 0 | 9 | nt
COc1ccc(-c2[nH]c(-c3cc(OC)c4c(c3)OCO4)nc2-c2ccccc2)cc1 | 2 | 14 | -3 | 95* | 0 | 6 | 69*
O=C(CSc1nc2cc(Cl)c(Cl)cc2[nH]1)c1ccc2c(c1)OCO2 | 0 | -10 | -1 | 78* | 1 | -6 | 73*
COc1cccc(COc2ccc3ccc(=O)oc3c2)c1 | -1 | 5 | -11 | 1 | -1 | 0 | nt
CCN(CC)S(=O)(=O)c1ccc(S(=O)(=O)Nc2ccc3c(c2)oc2ccccc23)cc1 | 0 | 9 | -2 | 60* | -6 | 0 | 84*
Cc1nc2ccc(C(=O)Nc3ccc4c(c3)OCC(=O)N4)cn2c1N(C)C(=O)CCc1ccccc1 | 3 | nt | 0 | 0 | nt | nt | nt
COc1ccccc1-c1csc(Nc2ccc(Oc3ccccc3)cc2)n1 | 1 | nt | -6 | 4 | nt | nt | nt
COC(=O)c1ccc(NC(=O)Nc2ccccc2F)cc1 | -1 | 7 | 0 | 54* | -3 | 3 | 84*
CCOC(=O)Cc1csc(NC(=O)Nc2ccc(Cl)cc2)n1 | 0 | 13 | -2 | 74* | -2 | 1 | 77*
CCOC(=O)C1CCN(Cc2ccc(OC)c(C)c2OC)CC1 | 0 | 6 | -5 | 1 | -2 | -10 | nt
COc1ccc(C(=O)OC(C)C(=O)NC(C)CCc2ccccc2)cc1[N+](=O)[O-] (stereo not drawn) | -1 | 9 | 2 | -1 | 0 | 1 | nt
O=C(Nc1cc(S(=O)(=O)N2CCCCC2)ccc1O)c1ccccc1NS(=O)(=O)c1ccc(F)c(F)c1 | 1 | 23 | 0 | 91* | 0 | -17 | 65*
CCOC(=O)C(=CNc1ccccc1C)C(=O)OCC | 2 | 2 | -1 | 2 | -6 | -10 | nt
Cc1nn(CC(=O)NNC(=O)c2cccc(Br)c2)c(C)c1[N+](=O)[O-] | 2 | -22 | 0 | 1 | 0 | 8 | nt
SMILES | hiPSC survival | Apaf1 inhib | Exocytosis inh | MPTP inh | MIN6 prolif | UBC13 inh | Rh123 counter | others
Cc1cnc(NC(=O)CSc2ccc(Cl)cc2)s1 | 6 | 1 | 2 | 1 | -2 | 2 | nt
Cc1ccc(-n2ncc3c(N4CCN(c5ccccc5)CC4)ncnc32)c(C)c1 | -3 | 25 | -3 | 51* | -6 | 3 | 34*
C#CCOc1ccccc1/C=N/NC(=O)c1ccccc1OCc1ccccc1 | 1 | 16 | 10 | -2 | 1 | -7 | nt
COc1ccc(N2CCN(C(CNC(=O)COc3ccccc3)c3ccco3)CC2)cc1 (stereo not drawn) | 0 | 15 | 2 | -2 | 2 | 1 | nt
C=CCOc1ccc(CN(C)C(=O)c2ccc(CNS(=O)(=O)c3ccc(C)c(C)c3)cc2)cc1 | 0 | 12 | -5 | 0 | -8 | 9 | nt
CC1(C)CC(=O)C2=C(C1)NC1=C(C(=O)c3ccccc31)C2c1cc([N+](=O)[O-])ccc1O (stereo not drawn) | 0 | -7 | 10 | 94* | -4 | -40 | 57*
Cc1snc(S(=O)(=O)/C(C#N)=N/Nc2ccc(C(F)(F)F)cc2)c1C#N | 2 | 16 | -5 | 90* | -5 | -17 | 103*
C[C@@H](c1ccccc1)N1C[C@@H](COCc2ccccc2)Oc2cc(N3CCC[C@H]3CO)ccc2S1(=O)=O | 0 | nt | -5 | 0 | nt | nt | nt
Cn1cc(CN2CCN(c3ccccc3)CC2)c2ccccc21 | 0 | -3 | 27 | 61* | -3 | 9 | -10 | MPTP abs DR=i;MPTP counter DR=>80
CCOc1ccc(C2/C(=C(/O)c3ccc4c(c3)CC(C)O4)C(=O)C(=O)N2CC2CCCO2)cc1 (stereo not drawn) | 1 | 5 | 0 | -1 | 4 | -18 | nt
O=C(Nc1nnc(-c2ccccc2)o1)c1nc2ccccc2s1 | 2 | 3 | -1 | 63* | -4 | -23 | 3 | MPTP abs DR=8.4*;MPTP counter DR=78*
CC(C(=O)Nc1cccc(Br)c1)c1ccc([N+](=O)[O-])cc1 (stereo not drawn) | 1 | 0 | -2 | 58* | -5 | 8 | 78*
O=C(CC[C@H]1O[C@@H](n2ccc(=O)[nH]c2=O)[C@H](O)[C@@H]1O)N[C@H](Cc1ccccc1)C(=O)NCc1ccc2c(c1)OCO2 | 3 | nt | -2 | -1 | nt | nt | nt
Nc1c(C(=O)Nc2ccccc2)sc2nc3c(c(-c4ccco4)c12)CCC3 | 1 | 37 | 3 | -9 | -2 | -29 | nt
CCn1c2ccccc2c2cc(NC(=O)CNCC3CCCO3)ccc21 (stereo not drawn) | 0 | 6 | 4 | 61* | 1 | 14 | -12 | MPTP abs DR=i;MPTP counter DR=>80
CN(C(=O)COc1ccccc1C(=O)NCCOc1ccccc1)c1ccccc1 | 0 | 4 | 67* | 51* | -3 | 1 | 31*
